From article PMC4919611 (EBioMedicine, 2016)

What was measured:
[1] = biological target: T1, CBFβ-RUNX1 Runt domain binding (Homo sapiens, UniProt Q13951); test: FRET assay of CBFβ; conditions: inhibition of CBFβ-Runt domain binding
T1 sequence (Q13951 1-141): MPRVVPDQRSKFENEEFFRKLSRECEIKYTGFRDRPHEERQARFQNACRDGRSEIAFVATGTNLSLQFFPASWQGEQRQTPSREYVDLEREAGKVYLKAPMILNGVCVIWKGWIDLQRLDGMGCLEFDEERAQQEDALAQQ
In short: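 FRET binding assay using 100 nM Cerulean-Runt domain and 100 nM Venus-CBFβ across a test compound concentration series. Read-out was the emission ratio at 525/474 nm. Run in duplicate.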

CBFβ = biological target: T2, CBFβ (Homo sapiens, UniProt Q13951); test: NMR detection of interaction with CBFβ; type: binding
T2 sequence (Q13951 1-141): T1 sequence (Q13951 1-141)
In short: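 CBFβ (1-141) in 50 mM KPi pH 7.5, 0.1 mM EDTA, 1 mM DTT, 5% DMSO, 5% D2O. HSQC: 150 μM protein titrated with 600 μM test compound at 800 MHz; 15N/13C shift perturbations taken with versus without compound. STD: 200 μM CBFβ, 2 mM compound, 600 MHz, 25 °C, saturation 500–2000 ms, on-resonance 0.4 ppm, off-resonance 30 ppm.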

RUNX1 Runt domain = RUNX1 Runt domain (Homo sapiens, UniProt Q01196); test: NMR detection of interaction with RUNX1 Runt domain; type: binding
Sequence of RUNX1 Runt domain (Q01196 50-178 limits assumed): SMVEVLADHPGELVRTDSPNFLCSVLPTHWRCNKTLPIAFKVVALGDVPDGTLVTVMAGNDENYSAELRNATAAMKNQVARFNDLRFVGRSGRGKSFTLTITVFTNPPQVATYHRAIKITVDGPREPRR

[2] = tested on: CBFβ-Runt domain interaction; conditions: ref Cunningham et al., 2012; cited from earlier work
CBFβ-RUNX1 binding = conditions: ref Cunningham et al., 2012; cited from earlier work
[3] = tested on: panel of 11 leukemia cell lines; test: Viability of a panel of 11 leukemia cell lines; type: cell-based; conditions: 48 h treatment, 11 cell lines
In short: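 Eleven leukemia lines grown in IMDM with 10% FBS. Plated at 5 × 10^5 cells/ml and treated 48 h with test compound at several doses or DMSO. DAPI-stained; at least 2 × 10^4 events acquired by flow cytometry. Viability taken as percent DAPI-negative cells relative to control.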

SMILES	activity in the FRET assay (in words) [1]	interaction with CBFβ by NMR (CBFβ)	interaction with RUNX1 Runt domain by NMR (RUNX1 Runt domain)	effect in the alpha screen assay [2]	effect on CBFβ-RUNX1 binding in cells (CBFβ-RUNX1 binding)	growth inhibition / activity against leukemia cell lines (in words) [3]
O=C1CN=C(c2ccc[nH]2)c2cc(Cl)ccc2N1 [Ro5-3335]	no effect	could not detect any interaction	could not detect any interaction	does not show significant effects	does not show an effect	–
c1ccc(-c2nc3ccccc3[nH]2)nc1 [AI-4-88]	complete loss of activity	–	–	–	–	did not observe any activity
